IDE inh = human IDE inhibitors in live cells, primary screen, fluorescence polarization, HEK cells, FAbetaB substrate; Insulin-degrading enzyme (Homo sapiens), P14735; FAbetaB cleavage; inhibition, % at 5.59 µM; hit rate 0.41% among 320,000; AID 434962, 2010;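 active = percent inhibition above the average of all tested compounds plus 3 SD, set per screening campaign, cut at about 16% in these data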;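 also: IDE supplied by intact live HEK cells; FP after avidin binding of uncleaved biotin substrate so inhibition keeps polarization high; 0% = DMSO wells and 100% = 60 µM reference IDE inhibitor Ii1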
CSN deneddyl inh = inhibitors of CSN-mediated cullin deneddylation, primary screen, biochemical, fluorescence polarization, uHTS. Purified CSN, SCF-Nedd8-OG deneddylation. inhibition, % at 12.5 µM. hit rate 0.38% among 360,000. AID 651999, 2013;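 active = pattern-corrected inhibition above about 35%, with an unprinted fluorescence ratio check between 0.5 and 1.5, limit read from the data, passing the limit was not always enough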;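 also: 0% = enzyme with substrate and 100% = substrate without enzyme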
Target sequence (Q92905 whole entry, looked up, one chain of several): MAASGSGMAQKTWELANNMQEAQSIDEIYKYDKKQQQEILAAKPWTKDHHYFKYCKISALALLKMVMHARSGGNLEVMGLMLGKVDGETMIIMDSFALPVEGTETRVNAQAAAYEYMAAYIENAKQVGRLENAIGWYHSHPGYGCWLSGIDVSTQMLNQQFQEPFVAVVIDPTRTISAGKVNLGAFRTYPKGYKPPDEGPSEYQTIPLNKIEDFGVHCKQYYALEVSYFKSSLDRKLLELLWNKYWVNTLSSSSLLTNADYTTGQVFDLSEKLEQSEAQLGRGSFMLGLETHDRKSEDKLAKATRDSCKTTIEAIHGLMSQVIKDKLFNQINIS
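Test system: purified human Csn5 enzyme expressed in HEK293T cells. Amount: 0.24 nM enzyme. Reagent: SCFSkp2-Nedd8OG substrate at 10 nM final. Schedule: 90 min incubation of compound, enzyme and substrate at room temperature. Detection: fluorescence polarization. Read-out: % inhibition of substrate cleavage by Csn5.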
HNF4A DNA FP = change in binding of human HNF4A to DNA, primary screen, biochemical, fluorescence polarization, FITC-DNA. Hepatocyte nuclear factor 4-alpha (Homo sapiens), P41235. hit rate 0.3% among 360,000. 1 h. activity change, % at 10 µM; in the data active = activity change above about 30%, passing the limit was not always enough
TPT1 inh = Candida albicans TPT1 enzyme inhibitors, primary screen, biochemical, fluorescence polarization | tRNA 2'-phosphotransferase TPT1 (Candida albicans SC5314) | recombinant caTPT1, FP RNA substrate dephosphorylation | inhibition, % at 5 µM | hit rate 0.81% among 300,000 | AID 1962, 2009;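 active = inhibition above the mean of all tested compounds plus 3 SD, set per screening campaign, cut at about 24% in these data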;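 also: plate controls were DMSO alone for no effect and ferristatin control at 100 nM for full effect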
Rpn11 block = Rpn11 (PSMD14) deubiquitinase inhibitors, primary screen, biochemical, fluorescence polarization, uHTS. 26S proteasome non-ATPase regulatory subunit 14 (Homo sapiens), O00487. human 26S proteasome, Ub4-pepOG fluorescence polarization; 20S core pre-blocked with epoxomicin. calls only at 20 µM. hit rate 0.59% among 360,000;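 active = inhibition at 20 µM, scaled to each plate's controls, above about 33%, limit read from the data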
Target sequence (O00487 whole entry, looked up): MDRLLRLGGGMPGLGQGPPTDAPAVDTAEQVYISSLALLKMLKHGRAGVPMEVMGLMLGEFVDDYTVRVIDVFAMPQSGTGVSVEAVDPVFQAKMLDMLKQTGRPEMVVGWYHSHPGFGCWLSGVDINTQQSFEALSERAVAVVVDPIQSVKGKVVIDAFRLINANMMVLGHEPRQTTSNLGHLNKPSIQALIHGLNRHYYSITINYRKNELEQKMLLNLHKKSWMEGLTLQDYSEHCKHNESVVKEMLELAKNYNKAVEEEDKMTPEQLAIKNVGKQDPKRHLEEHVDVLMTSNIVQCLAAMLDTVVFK
IDE cell activ = human IDE activators in live cells, primary screen, fluorescence polarization, HEK cells, FAbeta-B substrate; hit rate 0.073% among 340,000; activation, % at 5.96 µM; FAbeta-B cleavage; 0% vehicle, 100% cell-free pure enzyme wells;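 active = activation above the mean of all tested compounds plus 3 SD, set per screening campaign, cut at about 17% in these data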
caTPT1 confirm = Candida albicans TPT1 inhibitors, confirmation, biochemical, fluorescence polarization, triplicate; recombinant caTPT1, RNase T1 coupled; inhibition, % at 5 µM; shares compounds with TPT1 inh; hit rate 74% among 2,400;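 active = inhibition above the primary screen limit, the mean inhibition of all tested compounds plus 3 SD, cut at about 25% in these data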
RNase T1 inh = RNase T1 inhibitors, counter-screen for TPT1 inhibitor project, biochemical, fluorescence polarization. hit rate 83% among 2,400. inhibition, % at 5 µM. RNase T1 cleavage, 1536-well. shares compounds with TPT1 inh;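 active = inhibition above the solvent-only control well mean plus 3 SD, limit set per screening run, cut at about 23% in these data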;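 also: plate controls were DMSO wells with enzyme for no effect and wells without RNase T1 for full effect; inhibitors block cleavage so intact labeled substrate keeps polarization high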
IDE cell inh cf = human IDE inhibitors in live cells, confirmation, fluorescence polarization, HEK cells, FAbetaB substrate | shares compounds with IDE inh | FAbetaB cleavage | inhibition, % at 5.59 µM | hit rate 51% among 1,200;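 active = mean inhibition across triplicate wells above the cutoff set by the earlier primary insulin-degrading enzyme screen, cut at about 16% in these data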;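 also: 0% = DMSO wells and 100% = 60 µM reference IDE inhibitor Ii1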
HEK293 tox = cytotoxicity in HEK cells, cytotoxicity control for IDE inhibitor project, cell-based, luminescence. shares compounds with IDE inh. HEK293 cytotoxicity, ATP luminescence. inhibition, % at 5.59 µM. hit rate 28% among 1,200. AID 449730, 2010; in the data active = inhibition above about 22%;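 also: 0% = vehicle wells and 100% = reference cytotoxic drug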
Rpn11 confirm = Rpn11 (PSMD14) deubiquitinase inhibitors, confirmation, biochemical, fluorescence polarization, single concentration; AID 602318, 2012; shares compounds with Rpn11 block; purified human 26S proteasome, Ub4-pepOG fluorescence polarization; proteasome pretreated with epoxomicin; hit rate 29% among 1,900; inhibition, % at 20 µM
MMP-2 inh = MMP-2 enzyme inhibition, confirmation, counter-screen for RPN11 inhibitor project, biochemical, fluorescence, single concentration; shares compounds with Rpn11 block; hit rate 4% among 1,900; recombinant MMP-2, FRET peptide cleavage fluorescence; inhibition, % at 20 µM;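 also: human MMP-2 activated beforehand with APMA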
Thrombin inh = bovine thrombin protease inhibition, confirmation, counter-screen for Rpn11 inhibitor project, biochemical, fluorescence polarization, single concentration; shares compounds with Rpn11 block; bovine thrombin cleavage of Ub4-pepOG; inhibition, % at 20 µM; hit rate 13% among 1,900; AID 602333, 2012;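 active = mean inhibition at least 40% at 20 µM, or signal 3 deviations below plate average, so some actives read negative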;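 also: plate controls were thrombin with DMSO for no effect and buffer wells lacking thrombin for full effect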
An asterisk follows results filed as active; i = inactive; . = not tested or not shown; + = active, no number; ! = repeats disagree. In the library only some 1.7% were active in any assay of this set; here they are far more common. Rule as the data show it, unless noted: active = inhibition above about 40%; inactive = the rest.

SMILES	IDE inh	CSN deneddyl inh	HNF4A DNA FP	TPT1 inh	Rpn11 block	IDE cell activ	caTPT1 confirm	RNase T1 inh	Rpn11 confirm	MMP-2 inh	Thrombin inh	others
CCOc1cc(/C=C/C(=O)c2ccc(OC)c(CN3CCOCC3)c2)cc(Br)c1O	94*	21	5	55*	+	-75	81*	86*	72*	2	80*	IDE cell inh cf=150*;HEK293 tox=22*
Cc1nn(CC(=O)c2ccc(Cl)s2)c(C)c1[N+](=O)[O-]	3	-4	15	43*	+	4	40*	49*	19	6	17
N#C/C(=C\c1ccc(-c2ccccc2)cc1)c1nc(-c2ccco2)cs1	7	14	22	61*	+	-4	21	28*	-2	-14	-5
Clc1ccc2nc(-c3cccc(Br)c3)c(Cc3ccccc3)n2c1	.	15	11	.	i	.	.	.	.	.	.
COC(=O)c1c(-c2cccnc2)csc1NC(=O)c1cc(C)on1	4	15	24	44*	+	-8	50*	66*	53*	-18	32
COc1ccc(C)cc1Nc1nc(-c2c[nH]c3ccccc23)cs1	11	16	20	31*	+	-1	26*	36*	8	28	1
COc1cc(NC(=O)c2csc(N)n2)cc(C(=O)Nc2cccc(C(F)(F)F)c2)c1	4	-3	0	-4	i	-4	.	.	.	.	.
COc1cc(/C=C2\SC(N)=NC2=O)cc(Cl)c1O	26*	27	29	43*	+	-42	60*	71*	76*	-24	57*	IDE cell inh cf=47*;HEK293 tox=12
COc1cc(/C=C2/C(=O)NN(c3ccc(Cl)cc3)C2=O)cc(OC)c1O	9	23	3	97*	+	-33	151*	154*	62*	-53	54*
Cc1ccc(/C=N/NC(=O)Cn2nc(C)c([N+](=O)[O-])c2C)o1	1	2	-4	-2	i	2	.	.	.	.	.
CN1CCN(S(=O)(=O)c2cc([N+](=O)[O-])ccc2N/N=C/c2ccc(Cl)cc2)CC1	3	-1	2	1	i	7	.	.	.	.	.
COc1cc(/C=C2/C(=O)NN(c3ccccc3)C2=O)cc(Br)c1O	1	13	0	54*	+	2	84*	103*	55*	13	52*
COc1ccc(/C=C/C(=O)NCc2cccnc2)cc1	7	-6	4	0	i	4	.	.	.	.	.
Cc1ccc(C(=O)CSc2cc(C)[nH]c(=O)n2)cc1	3	10	17	28*	+	0	39*	47*	49*	16	24
Cc1ccc2nc(N(CCN(C)C)C(=O)c3ccc4ccccc4c3)sc2c1	-3	-4	6	1	i	4	.	.	.	.	.
C=CC[n+]1c(-c2ccc(OC)c(OC)c2)csc1NNC(=O)Nc1ccccc1	5	10	1	25*	+	-2	7	11	-3	48*	1
COc1cccc(/C=C2\SC(=O)NC2=O)c1OCc1ccc(C(=O)O)cc1	-1	-4	0	3	i	8	.	.	.	.	.
CCCC1=NN2C(=N)/C(=C\c3ccc(SCc4ccco4)o3)C(=O)N=C2S1	18*	76*	30	43*	+	-35	47*	60*	40*	-5	23
COc1ccc(N2CC(NC(=O)N3CCN(c4ccccc4)CC3)CC2=O)cc1 (configuration not stated)	3	-3	-3	0	i	1	.	.	.	.	.
Cc1c(N=C2Nc3cccc4cccc2c34)c(=O)n(-c2ccccc2)n1C	-2	19	43*!	88*	.	-3	109*	114*	-10	-38	+
N#Cc1c(SCC(=O)Nc2nccs2)sc2c(O)cc(=O)[nH]c12	-1	12	-22	79*	+	1	10	15	21	26	7
CCOC(=O)c1sc(NC(=O)c2ccc(S(=O)(=O)N3CCCCC3)cc2)nc1-c1ccccc1	0	-18	-2	2	i	0	.	.	.	.	.
Cc1cc(N2CCCC2)ccc1/C=C1/C(=O)N(C)C(=S)N1C	31*	18	22	73*	+	-63	67*	76*	30	-9	28
CCN1C(=O)/C(=C/c2c(C)nn(C)c2C)SC1=S	2	10	10	24*	+	-2	34*	45*	33	-32	21
O=C1/C(=C/c2ccc(O)c(O)c2)Oc2cc(O)ccc21	34*	30	20	44*	+	-47	58*	67*	49*	4	30	IDE cell inh cf=75*;HEK293 tox=11
Cc1cccc(/C=N/c2sc3c(c2C#N)CCN(Cc2ccccc2)C3)c1O	5	29	23	58*	+	1	56*	69*	18	-11	-7

Screening data (PubChem)
